Columns and labels:
[1] = Half life in cynomolgus monkey at 1 mg/kg, iv; type: ADME, organism-based, Macaca fascicularis; settings: in vivo
Procedure, shortened: (§1)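 Rats, dogs and cynomolgus monkeys, n = 3: parent 1 mg/kg i.v. in PEG400:DMAC:water (70:5:25), or phosphate prodrug 10 mg/kg oral in Methocel:Tween80:water (0.5:0.1:99.4); plasma parent compound, Cmax, Tmax, AUC0-∞, half-life, clearance, Vss and bioavailability derived.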

[2] = Clearance in dog at 1 mg/kg, iv; type: ADME, organism-based, Canis lupus familiaris; settings: in vivo; procedure, shortened: as §1
Homo sapiens [3] = organism: Homo sapiens; assay: Inhibition of sodium channel (unknown origin) at 10 uM and 4 Hz
hERG (KCNH2) = hERG (KCNH2) (Homo sapiens, UniProt Q12809); assay: Inhibition of human ERG at 10 uM
Procedure, shortened: (§2)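 In vitro ion-channel inhibition measured at 10 µM against hERG, Na (4 Hz) and L-type Ca channels; read-out is percent inhibition.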

[4] = Metabolic stability in rat liver microsomes assessed as compound remaining at 3 uM measured after 10 min; type: ADME; settings: read-out: Stability
Procedure, shortened: (§3)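 Test compound at 3.0 µM incubated with liver microsomes for 10 minutes; read-out is percent of parent remaining.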

[5] = Mutagenic activity in Salmonella typhimurium by Ames test; type: toxicity; settings: salmonella enterica subsp. enterica serovar typhimurium
[6] = Cardiotoxicity in anesthetized rabbit assessed as prolongation of QT intervals up to plasma concentration of 38 uM; type: toxicity, Oryctolagus cuniculus
Procedure, shortened: (§4)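 Anesthetized rabbits given compound to plasma concentrations up to 38 µM; QT and QRS duration, mean arterial blood pressure and heart rate recorded.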

Rattus norvegicus [7] = assay: Antiobesity activity in pair-fed DIO Sprague-Dawley rat model assessed as reduction in caloric intake at 1 mg/kg, po qd for 28 days relative to vehicle control; type: functional; design: scale not given: the % may be the effect or the level left
Procedure, shortened: (§5)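 Obese male SD rats on diet-induced obesity, 8/group, dosed orally once daily for 28 days with phosphate prodrug (0.03–3 mg/kg parent) in 14% propylene glycol/1% Tween/85% water; rimonabant 10 mg/kg control; pair-fed groups matched to 1 and 3 mg/kg intake; body weight and food measured daily, % change versus vehicle.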

Homo sapiens [8] = organism: Homo sapiens; assay: Inhibition of human PDE4 using [3H]cAMP at 10 uM
[9] = AUC in rat at 1 mg/kg, iv; type: ADME, organism-based; settings: in vivo; procedure, shortened: as §1
L-type calcium channel = L-type calcium channel (Homo sapiens, UniProt O60840+Q01668+Q13698+Q13936); assay: Inhibition of L-type calcium channel (unknown origin) at 10 uM; procedure, shortened: as §2
[10] = AUC in dog at 1 mg/kg, iv; type: ADME, organism-based, Canis lupus familiaris; settings: in vivo; procedure, shortened: as §1
[11] = Binding affinity to cynomolgus monkey MCHR1; design: species or system Macaca fascicularis
Cytochrome P450 3A4 = Cytochrome P450 3A4 (Homo sapiens, UniProt P08684); assay: Inhibition of CYP3A4 (unknown origin); type: ADME
[12] = target: Melanin-concentrating hormone receptor 1 (Rattus norvegicus, UniProt P97639); assay: Binding affinity to rat MCHR1
Rattus norvegicus [13] = assay: Toxicity in DIO Sprague-Dawley rat assessed as biliary lesion formation at 10 mg/kg, po qd for 4 days; type: organism-based; settings: in vivo, 96 h
[14] = Cardiotoxicity in anesthetized rabbit assessed as effect on heart rate; type: toxicity, tissue-based, Oryctolagus cuniculus; procedure, shortened: as §4
[15] = Cardiotoxicity in anesthetized rabbit assessed as effect on mean arterial blood pressure; type: toxicity, tissue-based, Oryctolagus cuniculus; procedure, shortened: as §4
Rattus norvegicus [16] = assay: Antiobesity activity in pair-fed DIO Sprague-Dawley rat model assessed as reduction in caloric intake at 3 mg/kg, po qd for 28 days relative to vehicle control; type: functional; design: scale not given: the % may be the effect or the level left; procedure, shortened: as §5
[17] = Protein binding in Sprague-Dawley rat plasma at 10 mg/kg, po qd for 4 days; type: ADME, organism-based; settings: read-out: PPB
Rattus norvegicus [18] = assay: Antiobesity activity in pair-fed DIO Sprague-Dawley rat model assessed as reduction in body weight at 3 mg/kg, po qd for 28 days relative to vehicle control; type: functional; design: scale not given: the % may be the effect or the level left; procedure, shortened: as §5
[19] = Clearance in cynomolgus monkey at 1 mg/kg, iv; type: ADME, organism-based, Macaca fascicularis; settings: in vivo; procedure, shortened: as §1
[20] = Volume of distribution at steady state in dog at 1 mg/kg, iv; type: ADME, organism-based, Canis lupus familiaris; settings: in vivo, read-out: Vdss
Procedure, shortened: (§6)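 Full PK in rat, dog and cynomolgus monkey. Oral arm: phosphate prodrug at 10 mg/kg parent-equivalent in Methocel:Tween80:water (0.5:0.1:99.4). Intravenous arm: parent at 1 mg/kg in PEG400:DMAC:water (70:5:25). n = 3 per species; individual Tmax values reported for dog and monkey.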

Cytochrome P450 2C8 = target: T1, Cytochrome P450 2C8 (Homo sapiens, UniProt P10632); assay: Inhibition of CYP2C8 (unknown origin); type: ADME
T1 sequence (P10632 whole entry): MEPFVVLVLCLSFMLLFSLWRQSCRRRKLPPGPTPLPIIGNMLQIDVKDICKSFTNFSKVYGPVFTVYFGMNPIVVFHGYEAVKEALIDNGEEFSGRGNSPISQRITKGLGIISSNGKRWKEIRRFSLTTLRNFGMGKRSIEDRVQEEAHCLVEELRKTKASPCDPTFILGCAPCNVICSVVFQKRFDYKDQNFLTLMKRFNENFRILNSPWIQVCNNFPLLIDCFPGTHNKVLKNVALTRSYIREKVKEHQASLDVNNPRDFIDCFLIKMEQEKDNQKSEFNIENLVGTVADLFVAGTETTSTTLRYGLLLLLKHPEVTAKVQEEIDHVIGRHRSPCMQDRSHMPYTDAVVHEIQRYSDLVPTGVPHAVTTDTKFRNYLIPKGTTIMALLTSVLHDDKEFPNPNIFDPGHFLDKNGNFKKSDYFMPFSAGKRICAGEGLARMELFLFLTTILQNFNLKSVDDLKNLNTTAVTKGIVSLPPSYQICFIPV
Procedure, shortened: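 CYP1A2, 2C8, 2C9, 2C19, 2D6 and 3A4 tested for inhibition, with 40 µM as the top tested limit.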

[21] = Cardiotoxicity in anesthetized rabbit assessed as prolongation of QRS intervals up to plasma concentration of 38 uM; type: toxicity, Oryctolagus cuniculus; procedure, shortened: as §4
[22] = Volume of distribution at steady state in rat at 1 mg/kg, iv; type: ADME, organism-based; settings: in vivo, read-out: Vdss; procedure, shortened: as §6
[23] = Protein binding in rat plasma assessed as unbound fraction; type: ADME, cell-free
Procedure, shortened: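 Plasma protein binding reported as % free drug in rat, DIO rat, dog, cynomolgus monkey, rabbit and human plasma.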

[24] = Solubility of the compound in phosphate buffer at pH 6.4; type: physicochemical
Procedure, shortened: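 Solubility of parent compounds and prodrugs measured in 50 mM phosphate buffer, pH 6.4.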

[25] = AUC in cynomolgus monkey at 1 mg/kg, iv; type: ADME, organism-based, Macaca fascicularis; settings: in vivo; procedure, shortened: as §1
[26] = Displacement of [Phe13,125I]Tyr19]-MCH from human MCHR1 E4Q/A5T double mutant expressed in HEK293 cells by TopCount scintillation counting method; type: cell-based
[27] = Lipophilicity, log P of the compound at pH 7 by HPLC analysis; type: physicochemical; settings: buffer
Procedure, shortened: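 LogP determined by HPLC at pH 7.0.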

[28] = Half life in rat at 1 mg/kg, iv; type: ADME, organism-based; settings: in vivo; procedure, shortened: as §1
[29] = Metabolic stability in mouse liver microsomes assessed as compound remaining at 3 uM measured after 10 min; type: ADME; settings: read-out: Stability; procedure, shortened: as §3

Sequence of hERG (KCNH2) (Q12809 whole entry): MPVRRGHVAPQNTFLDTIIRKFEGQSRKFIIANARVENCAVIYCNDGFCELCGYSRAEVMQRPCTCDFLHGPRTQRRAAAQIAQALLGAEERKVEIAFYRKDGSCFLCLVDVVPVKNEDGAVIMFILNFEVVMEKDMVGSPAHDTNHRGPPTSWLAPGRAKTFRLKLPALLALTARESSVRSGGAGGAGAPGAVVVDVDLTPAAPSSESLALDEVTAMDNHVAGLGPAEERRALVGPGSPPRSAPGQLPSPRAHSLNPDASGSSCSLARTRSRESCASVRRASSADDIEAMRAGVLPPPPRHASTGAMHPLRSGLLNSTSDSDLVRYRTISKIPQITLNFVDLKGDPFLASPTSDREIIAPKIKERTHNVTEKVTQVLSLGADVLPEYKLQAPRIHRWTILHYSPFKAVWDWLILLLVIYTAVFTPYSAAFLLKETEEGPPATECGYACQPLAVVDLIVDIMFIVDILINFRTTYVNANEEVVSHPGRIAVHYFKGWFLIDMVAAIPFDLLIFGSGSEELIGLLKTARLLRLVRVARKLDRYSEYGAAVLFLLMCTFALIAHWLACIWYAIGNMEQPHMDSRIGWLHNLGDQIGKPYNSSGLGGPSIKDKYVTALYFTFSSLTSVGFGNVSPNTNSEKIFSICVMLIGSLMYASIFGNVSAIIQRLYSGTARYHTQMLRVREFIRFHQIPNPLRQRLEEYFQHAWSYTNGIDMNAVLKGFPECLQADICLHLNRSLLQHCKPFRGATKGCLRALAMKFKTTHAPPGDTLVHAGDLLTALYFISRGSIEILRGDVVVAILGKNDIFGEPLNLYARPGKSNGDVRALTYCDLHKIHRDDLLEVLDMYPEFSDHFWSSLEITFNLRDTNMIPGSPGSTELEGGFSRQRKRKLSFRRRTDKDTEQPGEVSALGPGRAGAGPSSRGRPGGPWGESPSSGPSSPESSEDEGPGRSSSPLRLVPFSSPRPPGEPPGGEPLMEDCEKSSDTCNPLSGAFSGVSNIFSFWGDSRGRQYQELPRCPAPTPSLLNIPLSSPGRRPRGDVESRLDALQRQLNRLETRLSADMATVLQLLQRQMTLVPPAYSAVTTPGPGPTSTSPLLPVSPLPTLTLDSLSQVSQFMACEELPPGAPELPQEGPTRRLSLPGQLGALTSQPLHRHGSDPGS
Sequence of Cytochrome P450 3A4 (P08684 whole entry): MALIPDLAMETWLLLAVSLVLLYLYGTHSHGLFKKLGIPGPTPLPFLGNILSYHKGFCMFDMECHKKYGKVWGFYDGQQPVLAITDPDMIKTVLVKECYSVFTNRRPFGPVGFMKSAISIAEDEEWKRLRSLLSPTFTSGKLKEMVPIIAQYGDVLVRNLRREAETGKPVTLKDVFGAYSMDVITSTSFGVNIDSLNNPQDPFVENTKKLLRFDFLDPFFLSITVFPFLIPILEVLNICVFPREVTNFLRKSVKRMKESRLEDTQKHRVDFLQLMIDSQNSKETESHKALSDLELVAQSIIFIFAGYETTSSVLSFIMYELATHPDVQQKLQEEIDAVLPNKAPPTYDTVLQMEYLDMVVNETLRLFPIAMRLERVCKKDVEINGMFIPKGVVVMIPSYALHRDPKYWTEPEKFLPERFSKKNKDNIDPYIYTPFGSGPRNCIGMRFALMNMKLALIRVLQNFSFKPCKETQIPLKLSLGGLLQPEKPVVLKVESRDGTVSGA
Sequence of Melanin-concentrating hormone receptor 1 (P97639 whole entry): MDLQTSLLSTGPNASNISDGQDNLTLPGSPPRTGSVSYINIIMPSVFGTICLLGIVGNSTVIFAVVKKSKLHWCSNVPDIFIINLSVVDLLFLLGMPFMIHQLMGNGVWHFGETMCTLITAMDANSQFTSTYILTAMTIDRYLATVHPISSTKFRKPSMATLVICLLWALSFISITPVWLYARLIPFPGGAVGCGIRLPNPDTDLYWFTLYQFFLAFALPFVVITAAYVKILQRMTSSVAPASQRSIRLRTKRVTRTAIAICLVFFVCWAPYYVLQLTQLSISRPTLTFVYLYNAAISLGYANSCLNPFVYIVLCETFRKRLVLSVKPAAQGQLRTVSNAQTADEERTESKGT

half-life [1]: 37 h
clearance [2]: 6.9 mL/min/kg
inhibition (Homo sapiens [3]): 21%
remaining at 10 min, 3 µM [4]: 95%
inhibition (Homo sapiens [8]): 68%
AUC [9]: 11.5 µM·h
inhibition at 10 µM (L-type calcium channel): 15%
AUC [10]: 5.2 µM·h
Ki [11]: 4.9 nM
INH (Cytochrome P450 3A4): > 40 µM
Ki [12]: 11.5 nM
fraction unbound at 96 h [17]: < 0.02
clearance [19]: 1.7 mL/min/kg
Vd [20]: 7.2 L/kg
INH (Cytochrome P450 2C8): > 40 µM
Vd [22]: 4.1 L/kg
Fu [23]: 0.2%
solubility [24]: < 1 µg/mL
AUC [25]: 22.1 µM·h
logP [27]: 4.8
half-life [28]: > 24 h
remaining at 10 min, 3 µM [29]: 100%
Compound: COc1cc(-n2cnc3cc(-c4ccc(Cl)cc4)sc3c2=O)ccc1OCC1(O)CC(F)(F)C1
inhibition at 10 µM (hERG (KCNH2)): 43%
Activity [5]: Non-Toxic
Activity [6]: Non-Toxic
Activity (Rattus norvegicus [7]): 14.3%
Activity (Rattus norvegicus [13]): Non-Toxic
Activity [14]: Non-Toxic
Activity [15]: Non-Toxic
Activity (Rattus norvegicus [16]): 14.7%
Activity (Rattus norvegicus [18]): 4.1%
Activity [21]: Non-Toxic
Ki [26]: 16.9 nM

— ChEMBL document CHEMBL3856239, “Synthesis and Antiobesity Properties of 6-(4-Chlorophenyl)-3-(4-((3,3-difluoro-1-hydroxycyclobutyl)methoxy)-3-methoxyphenyl)thieno[3,2-d]pyrimidin-4(3H)-one (BMS-814580): A Highly Efficacious Melanin Concentrating Hormone Receptor 1 (MCHR1) Inhibitor” (J Med Chem, 2016)
